In the library only some 3% were active in any assay of this set; here they are far more common.
M4 antag – human M4 muscarinic receptor antagonists, primary screen, CHO cells, Fluo-8 calcium fluorescence. 360,000 tested, 0.73% active. CHO-hM4 cells, ACh EC80. inhibition, % at 3 µM. Muscarinic acetylcholine receptor M4 (Homo sapiens), P08173;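 active means inhibition above its plate's cutoff, the mean inhibition of sample wells plus 3 SD, cut at about 27% in these data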;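 further: 0% = acetylcholine EC80 with DMSO and 100% = DMSO without agonist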
Target sequence (P08173 whole entry, looked up): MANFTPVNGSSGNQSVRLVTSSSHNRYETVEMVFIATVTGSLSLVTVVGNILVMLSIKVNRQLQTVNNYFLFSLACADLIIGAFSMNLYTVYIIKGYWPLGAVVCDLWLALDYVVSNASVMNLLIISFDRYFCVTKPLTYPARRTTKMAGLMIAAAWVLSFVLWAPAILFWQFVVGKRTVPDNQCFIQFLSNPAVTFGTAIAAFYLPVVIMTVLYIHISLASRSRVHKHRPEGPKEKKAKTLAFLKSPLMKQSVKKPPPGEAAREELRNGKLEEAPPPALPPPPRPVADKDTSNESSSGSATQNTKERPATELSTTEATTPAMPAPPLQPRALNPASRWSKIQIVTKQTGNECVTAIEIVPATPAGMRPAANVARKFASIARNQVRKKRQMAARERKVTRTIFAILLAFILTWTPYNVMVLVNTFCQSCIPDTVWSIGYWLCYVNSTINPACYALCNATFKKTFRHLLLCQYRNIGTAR
CHRM4 agonist – human M4 muscarinic receptor agonists, primary screen, CHO-K1 cells, Fluo-8 calcium fluorescence; CHO-K1 hM4/Gqi5; vehicle 0%, full acetylcholine response 100%; activation, % at 3 µM; 360,000 tested, 0.14% active; AID 624127, 2012;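 active means activation above the run mean over all test wells plus 3 SD, cut at about 32% in these data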;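 further: peak over basal fluorescence ratio per well then scaled between controls; 0% = DMSO wells and 100% = acetylcholine at EC100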
TAAR1 antagonist – human TAAR1 antagonists, primary screen, Fluo-8 calcium fluorescence, CHO RD-HGA16 cells; Trace amine-associated receptor 1 (Homo sapiens), Q96RJ0; antagonist; inhibition, % at 3 µM; 360,000 tested, 1.5% active;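 active means inhibition above a per-plate cutoff, the mean inhibition of test compounds on that plate plus 3 SD, cut at about 49% in these data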;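 further: 0% = DMSO plus EC80 beta-PEA response and 100% = DMSO alone without agonist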
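Test system: RD-HGA16 CHO cells with stable hTAAR1 and Gα16 / Probe or stimulus: EC80 β-phenethylamine stimulus / Times: seeding 17-24 h prior, 75-min 37 °C, 30-min RT dye loading / Detection: Fluo-8 calcium-sensitive fluorescence / Read-out basis: % inhibition scaled between DMSO and EC80 PEA controls / Repeats: singlicate, one well per test compound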
CHRM4 PAM – human M4 muscarinic receptor positive allosteric modulators, primary screen, CHO-K1 cells, Fluo-8 calcium fluorescence; activation, % at 3 µM; 360,000 tested, 0.4% active; Muscarinic acetylcholine receptor M4 (Homo sapiens), P08173; CHO-K1 hM4/Gqi5, ACh EC20; 0% = ACh EC20, 100% = maximal ACh;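 active means activation above its plate's cutoff, the mean activation of sample wells plus 3 SD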
TAAR1 ag – human TAAR1 agonists, primary screen, Fluo-8 calcium fluorescence, CHO RD-HGA16 cells. vehicle wells 0%, saturating PEA agonist 100%. activation, % at 3 µM. 360,000 tested, 0.99% active. AID 624467, 2012;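 active means activation above the mean activation of all test compounds in the run plus 3 SD, cut at about 38% in these data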
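Benchmarks: low control DMSO, high control PEA (EC100); System: CHO RD-HGA16 cells carrying human TAAR1 plus Gα16; Detection: Fluo-8 fluorescence, 5 s baseline then 140 s kinetic read; Schedule: 17-24 h plating, Fluo-8 75 min 37 °C, 30 min RT; Read-out basis: % activation from peak over basal fluorescence ratio, DMSO-to-PEA scaled.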
* hit, by the source's call; x = no result shown.

SMILES	M4 antag	CHRM4 agonist	TAAR1 antagonist	CHRM4 PAM	TAAR1 ag
O=C(N/N=C\c1cccc(Cl)c1)c1n[nH]c2c1CCCC2	-2	1	-17	8	5
CCCCNC(=S)N(C)/N=C/c1ccc(OCC(=O)Nc2ccc(OC)cc2)c(OC)c1	16	12	58*	-8	16
COC(=O)C1=C(C)N(Cc2ccccc2C(F)(F)F)C(=NCc2ccc(OC)cc2)NC1c1cccc(Cl)c1 (configuration not stated)	x	x	-2	x	11
O=[N+]([O-])c1ccc(NN=Cc2cccc([N+](=O)[O-])c2)cc1	-1	4	31	-2	2
Nc1[nH]c(C(=O)c2ccccc2)c(-c2ccc(Cl)cc2)c1C(=O)NCc1ccccc1	2	0	3	1	6
CCc1nnc(NC(=O)C2Cc3ccccc3CN2S(=O)(=O)CC)s1 (configuration not stated)	-3	2	10	7	0
Cc1ccc(C(=O)c2coc3cc([N+](=O)[O-])c(O)c([N+](=O)[O-])c23)cc1	-2	-1	-7	31*	-3
O=C(O)c1cc(S(=O)(=O)N2CCN(C(=O)c3ccco3)CC2)c(Cl)cc1Cl	-30	2	-8	14*	9
Cc1ccccc1-c1ccc2c(c1)[C@@H]1C[C@H]3[C@@H](CN1CC2)[C@H](C)OC(c1ccccc1)N3C (some centres not stated)	x	x	-17	x	3
CCNc1nc(NC(C)(C)C)nc(N2CCCCC2)n1	45*	2	-5	-21	35
Cc1cccc(N=C2NC(=O)/C(=C/c3cccn3C)S2)c1	-5	1	-12	2	2
O=C(NCCN1CCOCC1)c1ccccc1N1C(=O)[C@@H]2Cc3c([nH]c4ccccc34)C(c3ccccc3)N2C1=O (some centres not stated)	-20	8	38	-1	7
CC(=O)Nc1nc(-c2ccc3c(c2)CC(C)N3C(=O)C2CC2)c(C)s1 (configuration not stated)	-6	2	21	-8	3
CCOC(=O)C1=CCN(S(=O)(=O)c2ccccc2Br)C1c1ccc(Cl)cc1 (configuration not stated)	x	x	28	x	1
Cc1ccc(Cc2c(C(C)(C)C)nc3cc(C)c(Br)c(C)n23)cc1	4	-1	-36	-4	1
NC(=O)c1c(N)[nH]c(C(=O)c2ccccc2)c1-c1ccc2c(c1)OCO2	x	x	-13	x	5
CN(C)S(=O)(=O)c1ccc(C(=O)Nc2ccc(CCC(=O)N3CCCC3)cc2)cc1	1	1	-22	10	10
COC(=O)c1ccc(NC(=O)Nc2cccc(F)c2)cc1	9	16	4	-12	39*
CN(C/C=C/c1ccccc1[N+](=O)[O-])Cc1ccccc1	35*	0	-2	-15	2
COc1cc(C)ccc1S(=O)(=O)NC(=O)C1(C)CCN1C(=O)COc1ccc(Cl)cc1 (configuration not stated)	-2	1	4	0	2
O=C(C[C@H]1C[C@H]2c3cc(NS(=O)(=O)c4ccc(F)cc4)ccc3O[C@H]2[C@H](CO)O1)NCc1ccncc1	0	0	-12	-3	-1
CCCCN1C(=O)C(CC(=O)NCc2cccc3ccccc23)CC(C(=O)N2CCOCC2)=C1C (configuration not stated)	-2	2	-11	0	3
COc1ccccc1N1CCN(C(=O)c2oc3ccc(Br)cc3c2C)CC1	4	0	-16	-1	-1
COc1ccc(CCNC(=O)Cn2c(=O)n(-c3ccc(C)c(F)c3)c(=O)c3sccc32)cc1OC	3	-2	-75	32*	-2
Cc1ccc2nc3c(cc2c1)c(C)nn3-c1ccccc1	-44	0	-10	31*	-1
SMILES	M4 antag	CHRM4 agonist	TAAR1 antagonist	CHRM4 PAM	TAAR1 ag
O=C(Nc1ccc2oc(-c3cccnc3)nc2c1)c1ccco1	8	3	19	5	5
O=C1NC(Cc2ccccc2)c2nc3ccc(F)cc3c(=O)n2-c2cc3ccccc3cc21 (configuration not stated)	-3	12	49*	-3	6
O=C(COC(=O)c1cccc(N2C(=O)c3ccccc3C2=O)c1)Nc1ccccc1	5	5	23	-7	4
CC(C)n1ncc2c(C(=O)Nc3ccccc3SCC(N)=O)cc(C3CC3)nc21	4	13	49*	-9	13
COc1ccc(CCNC(=O)COC(=O)c2cc(S(=O)(=O)NCc3ccccc3)ccc2O)cc1OC	19	2	7	32*	2
O=C(Nc1ccccc1F)Nc1cccc2ccc(O)cc12	10	7	16	-1	3
Cc1ccc(NC(=O)C(C)OC(=O)Cc2c[nH]c3ccccc23)cc1 (configuration not stated)	-12	2	-10	24*	0
CC(C)Cc1ccc(C(C)/C=C2/CCC(CN3CCCCC3)C2=O)cc1 (configuration not stated)	8	2	12	-4	4
O=C(Nc1ccccc1Cl)c1cc(C2CCCN(C(=O)c3ccccc3)C2)on1 (configuration not stated)	-16	4	-26	8	3
S=C(Nc1ccc(Cl)cc1Cl)N1CCOCC1	6	1	-1	21*	4
CCOc1cc(/C=C2\CCCc3c2nc2ccccc2c3C(=O)O)ccc1OC	4	44*	15	-10	59*
O=c1ccsn1Cc1ccccc1	7	7	37	11	44*
O=S(=O)(Nc1nc2ccccc2[nH]1)c1ccc2ccccc2c1	70*	2	x	-33	x
COc1ccc(CN(C)C(=O)c2ccc(OCC(=O)Nc3cccc(C(F)(F)F)c3)c(OC)c2)cc1	31*	16	29	-12	5
O=C(Nc1ccc(Cl)cc1)c1csc(-c2ccccc2)n1	-7	-2	20	34*	8
CCCc1nc2ccccc2c(C(=O)OCC(=O)N2CCc3ccccc32)c1CC	20	1	52*	-19	0
CC(=O)Nc1ccc(OCC(=O)c2cc(C)ccc2C)cc1	2	0	-10	19*	6
CCN1CCN(CCCNC(=O)C2CCCN(c3nnc(-n4cccc4)s3)C2)CC1 (configuration not stated)	-10	0	7	27*	13
CCCCCCCCCn1c2c(c(=N)c3c1CCC3)CCC2	50*	4	x	-26	x
CNC(=O)c1[nH]cnc1C(=O)N[C@@H](Cc1ccccc1)C(=O)OCc1ccccc1	-5	23	59*	-6	13
CCOC(=O)N1CCN(C(=O)c2cc(OC)cc(OC)c2)CC1	4	3	13	8	4
O=C(Nc1ccc(F)cc1)OC[C@@H]1CSCCS(=O)(=O)N1	x	x	-8	x	5
